One compound from ChEMBL document CHEMBL1828498, “Identification and characterization of a novel integrin-linked kinase inhibitor” (J Med Chem, 2011) can be followed below.

Calls of active or inactive are those of the source. The rule behind the calls is not given here.

The test system of data set [1] is 3-phosphoinositide dependent protein kinase-2, PDK2. Briefly: Inhibition of PDK2 in human PC3 cells assessed as Akt Ser-473 dephosphorylation by Western blot analysis. In kind it is functional, cell-based. To be noted: PC-3. The method in brief:
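Cells exposed 24 h in 5% FBS medium, final DMSO 0.1%; lysed in 1% SDS/10 mM EDTA/50 mM Tris pH 8.1, equal protein on SDS-PAGE, nitrocellulose, primary antibody 1:1000 at 4°C for 2 h, HRP secondary 1:5000, ECL detection; blots representative of three independent experiments.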
On the technique in general: Immunoblotting shows a protein as a band on a membrane.

Data set [2] concerns PC-3. Briefly: Antiproliferative activity against human PC3 cells assessed as suppression of cell viability by MTT assay. In kind it is functional, cell-based. In short, it runs like this: (§1)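 Cancer lines seeded 5000/well and nonmalignant PrEC/MEC 8000/well in 10% FBS, 24 h before treatment. Compound exposure 24 h in 5% FBS medium, 0.1% final DMSO. MTT (0.25 mg/mL) for 1 h at 37°C, dye solubilized in DMSO, absorbance read at 570 nm. Mean ± SD, n = 6.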
For orientation: Formazan colour is commonly taken as a measure of viable cells.

The test system of a further data set is MCF7. In words: Antiproliferative activity against human MCF7 cells assessed as suppression of cell viability by MTT assay. Type of data set: functional, cell-based. In short, it runs like this: as §1
In another data set the test system is HMEC. In words: Antiproliferative activity against human HMEC cells at 1 to 5 uM by MTT assay. In kind it is cell-based. The method in brief: as §1
The target of data set [3] is T1, Scaffold protein ILK (Homo sapiens) (UniProt Q13418).
T1 sequence (whole entry): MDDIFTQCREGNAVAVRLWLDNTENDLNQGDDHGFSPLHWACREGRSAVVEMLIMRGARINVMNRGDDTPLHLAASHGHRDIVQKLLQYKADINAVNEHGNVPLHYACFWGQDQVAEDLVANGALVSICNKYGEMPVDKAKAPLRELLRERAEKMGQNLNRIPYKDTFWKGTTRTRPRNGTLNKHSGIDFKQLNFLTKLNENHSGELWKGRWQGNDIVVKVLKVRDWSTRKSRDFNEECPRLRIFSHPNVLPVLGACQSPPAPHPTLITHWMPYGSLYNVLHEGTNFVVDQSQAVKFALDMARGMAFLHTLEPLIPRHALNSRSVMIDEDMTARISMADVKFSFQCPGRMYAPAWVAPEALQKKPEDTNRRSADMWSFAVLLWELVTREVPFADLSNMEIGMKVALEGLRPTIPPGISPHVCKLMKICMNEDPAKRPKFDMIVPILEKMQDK
Briefly: Inhibition of ILK in human MDA-MB-231 cells assessed as decrease in MLC phosphorylation by Western blot analysis. Type of data set: cell-based. In short, it runs like this: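 PC-3 and MDA-MB-231 cells exposed 24 h in 5% FBS medium across a concentration series. Phospho-GSK3β (Ser9) and phospho-MLC (Thr18/Ser19) detected by immunoblot: SDS lysis, primary 1:1000 at 4°C for 2 h, HRP secondary, ECL. Representative of three experiments.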

The test system of data set [4] is PC-3. Briefly: Reduction in HER2 mRNA expression in human PC3 cells expressing constitutively active ILK after 24 hrs by RT-PCR analysis. Type of data set: functional, cell-based. The method in brief: (§2)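 PC-3, PC-3/CA-ILK, SKBR3 and SKBR3/CA-ILK cells treated 24 h in 5% FBS medium; total RNA from 1 × 10^6 cells by Trizol, 1 μg reverse-transcribed, then PCR with gene-specific primers and β-actin reference.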

In data set [5] the test system is PC-3. Briefly: Reduction in EGFR mRNA expression in human PC3 cells expressing constitutively active ILK after 24 hrs by RT-PCR analysis. Type of data set: functional, cell-based. The method in brief: as §2
Data set [6] relates to SK-BR-3. In words: Reduction in HER2 mRNA expression in human SKBR3 cells after 24 hrs by RT-PCR analysis. Type of data set: functional, cell-based. In short, it runs like this: as §2
The test system of data set [7] is SK-BR-3. Briefly: Reduction in HER2 mRNA expression in human SKBR3 cells expressing constitutively active ILK after 24 hrs by RT-PCR analysis. Type of data set: functional, cell-based. The method in brief: as §2
In data set [8] the test system is SK-BR-3. In words: Reduction in EGFR concentration in human SKBR3 cells after 24 hrs by Western blot analysis. In kind it is functional, cell-based. In short, it runs like this: (§3)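 PC-3 versus stable PC-3/CA-ILK, or SKBR3 versus transient SKBR3/CA-ILK (electroporation, used 48 h after), treated 24 h in 5% FBS medium; immunoblotting with ECL; representative of three experiments.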

The test system of data set [9] is SK-BR-3. Briefly: Reduction in EGFR concentration in human SKBR3 cells expressing constitutively active ILK after 24 hrs by Western blot analysis. In kind it is functional, cell-based. In short, it runs like this: as §3
The target in data set [10] is Epidermal growth factor receptor (Homo sapiens) (UniProt P00533). In words: Inhibition of EGFR at 5 uM assessed as remaining activity. In short, it runs like this: (§4)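 Panel of 20 recombinant kinases, profiled by a commercial vendor.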
For data set [11], the target named is Inhibitor of nuclear factor kappa-B kinase subunit beta (Homo sapiens) (UniProt O14920). In words: Inhibition of IKK-beta at 5 uM assessed as remaining activity. In short, it runs like this: as §4
The target of data set [12] is Serine/threonine-protein kinase mTOR (Homo sapiens) (UniProt P42345). Briefly: Inhibition of mTOR at 5 uM assessed as remaining activity.
In data set [13] the target is RAC-alpha serine/threonine-protein kinase (Homo sapiens) (UniProt P31749). Briefly: Inhibition of Akt at 5 uM assessed as remaining activity. The method in brief: as §4
In data set [14] the target is T1, Scaffold protein ILK (Homo sapiens). In words: Inhibition of ILK in human PC3 cells assessed as decrease in phosphorylated JNK concentration by Western blot analysis. To be noted: PC-3. In kind it is cell-based. The method in brief:
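PC-3 cells exposed to graded concentrations for 24 h in 5% FBS medium. Immunoblotting for phospho-Tyr397-FAK, ERK1/2, p38 and JNK. Lysis in 1% SDS buffer, primary antibody 1:1000 at 4°C for 2 h, ECL. Three independent experiments.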

The subject of data set [15] is PC-3. In words: Induction of apoptosis in human PC3 cells up to 2 uM after 48 hrs by flow cytometry. Type of data set: functional, cell-based. In general terms: Flow cytometry measures light scatter and fluorescence of single cells or particles in a stream.
Data set [16] has as its system PC-3. In words: Cytotoxicity against human PC3 cells expressing Atg5 siRNA assessed as cell viability by MTT assay. Type of data set: functional, cell-based. In short, it runs like this: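 PC-3 cells electroporated with Atg5 siRNA (or control siRNA) and used 48 h after transfection. Treated 24 h in 5% FBS medium, 0.1% DMSO. Viability by MTT, 1 h at 37°C, absorbance 570 nm. Mean ± SD, n = 6.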

Data set [17] concerns Mus musculus. Briefly: Inhibition of phosphorylation of Thr-308-Akt in human PC3 cells xenografted nude mouse tumor lysate at 25 mg/kg, po administered for 35 days by Western blot analysis. Type of data set: functional, organism-based. On the set-up: dose 25 mg/kg. To be noted: Neoplasm, PC-3. In short, it runs like this: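 Tumors harvested at terminal sacrifice after 35 days of daily oral dosing, snap-frozen and stored at -80°C; lysates immunoblotted, three representative tumors per group.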

Data set [18] has as its system Mus musculus. Briefly: Decrease in phosphorylation of GSK3-beta in human PC3 cells xenografted nude mouse tumor lysate at 25 mg/kg, po administered for 35 days by Western blot analysis. In kind it is functional, organism-based. Details: dose 25 mg/kg. To be noted: Neoplasm, PC-3. The method in brief:
(§5)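 Male NCr athymic nude mice, 5–7 weeks, with s.c. PC-3 xenografts (0.5 × 10^6 cells in 50% Matrigel), dosed by oral gavage once daily for 35 days. Vehicle 0.5% methylcellulose, 0.1% Tween 80 in water, 10 μL/g. Tumors snap-frozen at sacrifice; three tumors per group immunoblotted.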

In data set [19] the test system is Mus musculus. In words: Decrease in phosphorylation of MLC in human PC3 cells xenografted nude mouse tumor lysate at 25 mg/kg, po administered for 35 days by Western blot analysis. In kind it is functional, organism-based. Details: dose 25 mg/kg. To be noted: Neoplasm, PC-3. In short, it runs like this: as §5
Data set [20] has as its system Mus musculus. In words: Decrease in phosphorylation of EGFR in human PC3 cells xenografted nude mouse tumor lysate at 25 mg/kg, po administered for 35 days by Western blot analysis. Type of data set: functional, organism-based. On the set-up: dose 25 mg/kg. To be noted: Neoplasm, PC-3. The method in brief:
as §5

Data set [21] relates to PC-3. In words: Induction of apoptosis in human PC3 cells assessed as early apoptotic cells at 4 uM by annexin V/PI staining (reference value: 5.6%). Type of data set: functional.

Chain of RAC-alpha serine/threonine-protein kinase (Homo sapiens) (P31749 whole entry): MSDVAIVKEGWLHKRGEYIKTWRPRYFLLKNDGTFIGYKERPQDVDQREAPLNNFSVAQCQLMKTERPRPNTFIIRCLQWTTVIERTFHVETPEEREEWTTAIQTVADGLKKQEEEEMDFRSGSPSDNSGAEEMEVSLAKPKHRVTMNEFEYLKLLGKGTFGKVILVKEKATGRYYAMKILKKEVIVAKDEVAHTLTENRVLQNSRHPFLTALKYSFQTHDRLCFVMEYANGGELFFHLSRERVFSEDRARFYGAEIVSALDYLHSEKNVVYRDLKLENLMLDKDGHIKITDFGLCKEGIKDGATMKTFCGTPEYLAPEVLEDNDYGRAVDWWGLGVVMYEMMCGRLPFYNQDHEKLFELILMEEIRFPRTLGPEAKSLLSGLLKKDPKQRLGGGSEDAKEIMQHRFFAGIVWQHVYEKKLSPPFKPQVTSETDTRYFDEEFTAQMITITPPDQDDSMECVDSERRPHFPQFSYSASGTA
Chain of Epidermal growth factor receptor (Homo sapiens) (P00533 whole entry): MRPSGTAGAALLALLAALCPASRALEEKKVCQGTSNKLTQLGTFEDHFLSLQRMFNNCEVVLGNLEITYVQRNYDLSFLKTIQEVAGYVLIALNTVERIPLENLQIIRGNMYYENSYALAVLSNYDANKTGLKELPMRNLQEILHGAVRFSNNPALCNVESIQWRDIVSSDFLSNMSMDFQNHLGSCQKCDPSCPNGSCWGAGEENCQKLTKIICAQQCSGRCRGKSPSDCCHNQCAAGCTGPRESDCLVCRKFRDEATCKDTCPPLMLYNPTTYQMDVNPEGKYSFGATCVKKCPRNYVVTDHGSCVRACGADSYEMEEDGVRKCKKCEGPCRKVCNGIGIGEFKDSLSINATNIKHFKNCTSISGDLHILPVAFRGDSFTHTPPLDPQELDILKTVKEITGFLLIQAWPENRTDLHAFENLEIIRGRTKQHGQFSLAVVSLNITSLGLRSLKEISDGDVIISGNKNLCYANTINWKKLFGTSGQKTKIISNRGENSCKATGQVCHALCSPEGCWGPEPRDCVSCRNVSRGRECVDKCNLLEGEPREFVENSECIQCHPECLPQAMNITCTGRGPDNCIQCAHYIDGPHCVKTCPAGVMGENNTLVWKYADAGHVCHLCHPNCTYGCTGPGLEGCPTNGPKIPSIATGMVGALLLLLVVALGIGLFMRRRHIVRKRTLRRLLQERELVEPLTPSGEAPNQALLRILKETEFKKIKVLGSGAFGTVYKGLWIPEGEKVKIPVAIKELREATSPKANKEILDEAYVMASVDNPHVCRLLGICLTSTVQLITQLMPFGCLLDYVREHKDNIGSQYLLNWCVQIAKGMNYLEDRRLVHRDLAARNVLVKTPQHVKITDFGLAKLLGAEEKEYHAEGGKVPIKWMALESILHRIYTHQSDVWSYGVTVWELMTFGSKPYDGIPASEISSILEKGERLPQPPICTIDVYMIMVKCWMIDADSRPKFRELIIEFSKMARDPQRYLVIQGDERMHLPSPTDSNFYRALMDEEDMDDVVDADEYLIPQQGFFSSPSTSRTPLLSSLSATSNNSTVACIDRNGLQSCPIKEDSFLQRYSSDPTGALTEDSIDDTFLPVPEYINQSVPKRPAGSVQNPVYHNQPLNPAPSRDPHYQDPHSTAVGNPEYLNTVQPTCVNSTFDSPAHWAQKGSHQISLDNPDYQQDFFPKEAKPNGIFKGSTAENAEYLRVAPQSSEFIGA
Chain of Inhibitor of nuclear factor kappa-B kinase subunit beta (Homo sapiens) (O14920 whole entry): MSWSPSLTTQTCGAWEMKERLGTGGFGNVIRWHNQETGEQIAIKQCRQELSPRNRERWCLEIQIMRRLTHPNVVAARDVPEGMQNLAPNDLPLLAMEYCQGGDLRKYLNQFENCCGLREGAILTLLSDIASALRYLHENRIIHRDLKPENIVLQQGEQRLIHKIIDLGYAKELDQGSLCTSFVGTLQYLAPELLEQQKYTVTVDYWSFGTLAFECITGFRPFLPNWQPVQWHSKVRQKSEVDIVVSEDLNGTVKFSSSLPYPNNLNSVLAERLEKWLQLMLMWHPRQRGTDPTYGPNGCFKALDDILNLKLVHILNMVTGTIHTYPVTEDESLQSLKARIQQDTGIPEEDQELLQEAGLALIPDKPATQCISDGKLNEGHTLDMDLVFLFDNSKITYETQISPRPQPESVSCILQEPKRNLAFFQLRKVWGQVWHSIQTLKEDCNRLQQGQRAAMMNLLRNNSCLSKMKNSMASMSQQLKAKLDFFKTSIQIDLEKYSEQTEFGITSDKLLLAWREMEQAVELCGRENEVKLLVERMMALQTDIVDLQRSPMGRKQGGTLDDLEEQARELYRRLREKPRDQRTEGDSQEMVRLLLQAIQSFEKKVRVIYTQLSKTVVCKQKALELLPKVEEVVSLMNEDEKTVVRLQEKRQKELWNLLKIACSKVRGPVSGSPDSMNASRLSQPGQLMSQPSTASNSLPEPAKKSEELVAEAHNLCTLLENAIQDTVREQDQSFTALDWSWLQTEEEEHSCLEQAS

What is called IC50 is the point on the concentration scale where inhibition reaches its midpoint. For the compound `CNC(=O)CCc1cc(-c2ccc(-c3ccc(C(F)(F)F)cc3)cc2)n(-c2ccc(N3CCNCC3)cc2)n1`, the inhibition entry in [1] is “Dose-dependent effect”. Besides, the IC50 stood at 2000 nM in the data set with PC-3 [2] and 2500 nM with MCF7. The “inhibition (INH)” value in the data set on HMEC is recorded as “Not Active”. Moreover, in data set [3], the inhibition result is “Active”. Also, the result with PC-3 [4], in the data set with PC-3 [5], in the data set on SK-BR-3 [7], in the data set on SK-BR-3 [9], in the data set with PC-3 [15] and with PC-3 [16] was inactive. Also, the result in the data set with Mus musculus [17] was inactive. Moreover, the Activity entry with SK-BR-3 [6] is “Dose-dependent effect”; in the data set with SK-BR-3 [8] it was “Dose-dependent effect”; in data set [10], 103%; in data set [11], 102%; in data set [12] it was 122%; in data set [13], 88%. Further, the Activity in the data set on PC-3 [21] is listed as 25.2%. Also, the inhibition result in [14] is “inactive”. Moreover, the result with Mus musculus [18], in the data set with Mus musculus [19] and in the data set on Mus musculus [20] was Active.
